The source of these data is ChEMBL document CHEMBL1134638, “Synthetic 2-aroylindole derivatives as a new class of potent tubulin-inhibitory, antimitotic agents” (J Med Chem, 2001).

In assay [1] the test system is HeLa. In words: In vitro inhibitory activity against HeLa/KB cells using XTT proliferation assay. The format is functional, cell-based. Conditions: Homo sapiens. The essentials:
(§1)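 XTT proliferation assay measuring cellular metabolic activity after 48 h incubation with compound. Compounds dissolved in DMSO at 1 mg/mL stock. IC50 or estimates obtained by nonlinear regression. Each experiment at least in duplicate.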

Assay [2] addresses T1, Tubulin beta chain (Bos taurus, UniProt Q6B856). The assay can be described thus: Inhibition of tubulin polymerization. Format: functional. Put shortly: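 Bovine brain tubulin with MAPs, prepared by polymerization/depolymerization cycles (0.8 mg/mL), incubated with compound (4 µg/mL for screening, a concentration range for IC50). Run in PEM buffer pH 6.6 with 1 mM GTP at 37 °C for 1 h. Microtubules collected on 0.22 µm filters, stained with amido black, eluted, absorbance read at 600 nm.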

Assay [3] concerns SK-OV-3. The assay can be described thus: In vitro inhibitory activity against SK-OV-3 cells using XTT proliferation assay. The format is functional, cell-based. The note with it: Homo sapiens. The essentials:
as §1
On the technique in general: Tetrazolium dyes change colour on reduction, which living cells bring about.

The target of assay [4] is Tubulin beta chain (Bos taurus) (UniProt Q6B856).
Sequence of Tubulin beta chain (Bos taurus) (Q6B856 whole entry): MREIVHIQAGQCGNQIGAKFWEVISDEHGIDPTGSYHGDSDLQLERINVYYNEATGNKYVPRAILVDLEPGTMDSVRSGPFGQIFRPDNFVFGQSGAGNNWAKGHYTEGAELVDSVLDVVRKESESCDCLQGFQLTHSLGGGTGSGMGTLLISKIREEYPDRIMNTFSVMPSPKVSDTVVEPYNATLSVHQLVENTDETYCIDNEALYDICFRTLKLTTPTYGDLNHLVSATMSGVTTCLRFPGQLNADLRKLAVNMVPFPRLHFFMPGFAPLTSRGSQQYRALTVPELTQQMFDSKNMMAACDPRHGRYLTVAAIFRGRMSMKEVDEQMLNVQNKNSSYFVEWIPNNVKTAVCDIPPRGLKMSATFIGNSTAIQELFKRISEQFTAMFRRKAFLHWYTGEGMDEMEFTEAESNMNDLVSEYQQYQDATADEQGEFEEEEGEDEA
For assay [5] the target is unchanged. The source holds these as a separate data set.
Assay [6] deals with HeLa. The assay can be described thus: In vitro inhibitory activity against HeLa/KB cells using XTT proliferation assay. Format: functional, cell-based. The note with it: Homo sapiens. The essentials: as §1
Another assay concerns Tumor Cell line. The assay can be described thus: Mean cytotoxicity against a panel of human tumor cell lines. Format: functional. Put shortly: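 Modified propidium iodide assay quantifying dead cells by DNA/RNA staining, run on a human tumor cell panel (breast, colon, stomach, lung, melanoma, ovary, renal, soft tissue lines). Growth inhibition expressed as % T/C; IC70 per line from concentration-viability plots. Mean IC70 is the geometric mean across lines; unreached values set to the lowest or highest concentration tested.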

Assay [7] concerns Mus musculus. The assay can be described thus: Drug relative deaths against MEXF 989 cells for a dose of 100 [mg/kg], schedule of d1-5,8-12 by oral administration in mice. Format: functional. The essentials: (§2)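 Outbred NMRI nude mice, 6-8 weeks old, sex matched to donor patient. s.c. fragments (~25 mg) implanted in both flanks. Randomised at 100-200 mm3, 6-12 tumors per group. Compound in DMSO diluted with PBS/0.05% Tween 80 to 10% final DMSO, given orally daily on days 1-5 and 8-12. Toxic deaths and body weight change recorded.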

Assay [8] deals with Mus musculus. The assay can be described thus: Drug relative deaths against MEXF 989 cells for a dose of 200 [mg/kg], schedule of d1-5,8-12 by peroral administration in mice. The format is functional. Put shortly: as §2
Assay [9] relates to Mus musculus. In words: Drug relative deaths against RXF 944LX cells for a dose of 100 [mg/kg], schedule of d1-5,8-12 by oral administration in mice. Format: functional. Put shortly:
as §2

Assay [10] has as its system Mus musculus. The assay can be described thus: Drug relative deaths against RXF 944LX cells for a dose of 200 [mg/kg], schedule of d1-5,8-12 by peroral administration in mice. Format: functional. The essentials: as §2
For assay [11], the system named is Mus musculus. The assay can be described thus: Growth delay until tumor doubling in days against RXF 944LX cells for a dose of 100 [mg/kg], schedule of d1-5,8-12 by oral administration in mice. The format is functional. Put shortly:
(§3)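 NMRI outbred nude mice aged 6–8 weeks, sex matched to the donor patient. About 25 mg tumor fragments (MEXF 989 or RXF 944L) implanted s.c. in both flanks. Once tumors reached 100–200 mm3, animals were randomized (6–12 tumors/group). Dosing 100 or 200 mg/kg/day orally on days 1–5 and 8–12, in 10% DMSO/PBS with 0.05% Tween 80. Calipers twice weekly. Outputs: T/C from median tumor weights, growth delay to 200% volume, and body weight change.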

Assay [12] deals with Mus musculus. The assay can be described thus: Growth delay until tumor doubling in days against MEXF 989 cells for a dose of 100 [mg/kg], schedule of d1-5,8-12 in mice by oral administration. The format is functional. The essentials: as §3
For assay [13], the system named is Mus musculus. The assay can be described thus: Medium maximum body weight change in percentage against MEXF 989 cells for a dose of 100 [mg/kg], schedule of d1-5,8-12 by oral administration in mice. The format is functional. The essentials: as §3
Assay [14] has as its system Mus musculus. The assay can be described thus: Medium maximum body weight change in percentage against MEXF 989 cells for a dose of 200 [mg/kg], schedule of d1-5,8-12 by peroral administration in mice. The format is functional. The essentials: as §3
In assay [15] the test system is Mus musculus. The assay can be described thus: Medium maximum body weight change in percentage against RXF 944LX cells for a dose of 100 [mg/kg], schedule of d1-5,8-12 by oral administration in mice. Format: functional. Put shortly:
as §3

For assay [16], the system named is Mus musculus. In words: Medium maximum body weight change in percentage against RXF 944LX cells for a dose of 200 [mg/kg], schedule of d1-5,8-12 by peroral administration in mice. Format: functional. The essentials: as §3
Assay [17] has as its system Mus musculus. The assay can be described thus: Growth delay until tumor doubling in days against MEXF 989 cells for a dose of 200 [mg/kg], schedule of d1-5,8-12 by peroral administration in mice. Format: functional. Put shortly: as §3
Assay [18] has as its system Mus musculus. In words: Optimum tumor weight of treated / control animals in % (deviation) for a dose of 100 [mg/kg], schedule of d1-5,8-12 by oral administration in mice. The format is functional. The essentials:
as §3

The subject of assay [19] is SK-OV-3. The assay can be described thus: In vitro inhibitory activity against SK-OV-3 cells using XTT proliferation assay. The note with it: Homo sapiens. The format is functional, cell-based. Put shortly: as §1
Assay [20] relates to U373 MG. The assay can be described thus: Cytotoxicity against U373 astrocytoma cells. Conditions: Homo sapiens. Format: functional, cell-based, U-373MG ATCC. The essentials:
as §1

In assay [21] the test system is U373 MG. The assay can be described thus: (§4) Cell cycle arrest activity against U373 astrocytoma cells. Conditions: Homo sapiens.
For assay [22], the system named is U373 MG. The description is as §4. The format is functional, cell-based, U-373MG ATCC. Conditions: Homo sapiens. Put shortly: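 U373 cells (5 × 10^6) exposed to compound for 24 h at 37 °C, trypsinised, washed in PBS, fixed in 80% methanol 30 min on ice. Stained with 20 µg/mL propidium iodide plus 1 mg/mL RNase A in PBS/0.1% saponin, 30 min at 37 °C. DNA content read by flow cytometry; G2/M fraction modelled. IC50 by nonlinear regression of dose-response.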

Assay [23] deals with T1, Tubulin beta chain. In words: Inhibition of tubulin polymerization. Format: functional.
Assay [24] deals with Tubulin beta chain (Bos taurus) (UniProt Q6B856). In words: beta-Tubulin GTPase activity at 1 uM concentration. Put shortly:
(§5)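 MAP-free purified bovine brain tubulin (1 mg/mL) in PEM pH 6.6 with 1 mM MgCl2, 100 µM [α-32P]GTP and 1 M monosodium glutamate. Compound added beforehand, final 1% DMSO. Incubated 1 h at 37 °C, stopped with 1% SDS. GDP/GTP separated by PEI-cellulose TLC in 0.35 M (NH4)2CO3 and quantified by phosphorimager as the GDP/GTP ratio.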

Assay [25] shares this target. The assay can be described thus: beta-Tubulin GTPase activity at 10 uM concentration. The essentials: as §5
A further assay addresses Tubulin (Bos taurus, UniProt Q6B856+Q862L2+Q862F3). The assay can be described thus: Inhibition of tubulin polymerization; No effect at a concentration up to 10 uM. Format: functional.

Each structure is given as a SMILES string. Converted amounts (≈) assume the structure as drawn. “And” between values parts separate entries of the source, which are not always exact repeats. Equal values may be shown once.

T1 sequence (Q6B856 whole entry): as above

Take `COc1ccc2[nH]c(C(=O)c3cccc(SC(F)F)c3)cc2c1`: the values for the IC50 in the assay with HeLa [1], against Tubulin beta chain [2] and in the assay on SK-OV-3 [3] were 390 nM, 2100 nM and 360 nM, respectively.

`COc1ccc2[nH]c(C(=O)c3cccc(SC(F)(F)F)c3)cc2c1`: the values for the IC50 in the assay on HeLa [1], on Tubulin beta chain [2] and in the assay with SK-OV-3 [3] were 880 nM, over 10000 nM and 630 nM, respectively.

Take `CC[C@]1(O)C[C@H]2CN(CCc3c([nH]c4ccccc34)[C@@](C(=O)OC)(c3cc4c(cc3OC)N(C=O)[C@H]3[C@@](O)(C(=O)OC)[C@H](OC(C)=O)[C@]5(CC)C=CCN6CC[C@]43[C@@H]65)C2)C1`: the GTPase Activity came to 5.3 in assay [4] and 0.09 in assay [5].

For the compound `COc1ccc2[nH]c(C(=O)c3ccccc3)cc2c1`, the IC50 – broadly, the concentration needed to halve the response being measured – with HeLa [6] was 68 nM; with SK-OV-3 [19], 680 nM; in the assay with U373 MG [20], 74 nM; with U373 MG [21] it was 62.7 nM. Also, in the assay with Tumor Cell line, the IC70 (as a rule, the point of the concentration-response curve where the effect stands at 70%) was found to be 0.22 µg/mL (≈ 0.875 µM). Besides, the Activity in the assay on Mus musculus [7], in the assay with Mus musculus [8], with Mus musculus [9] and in the assay on Mus musculus [10] was 0% in each case. In addition, the GD200 in the assay on Mus musculus [11] is -0.4 days; with Mus musculus [12], 4.8 days; in the assay with Mus musculus [17], 12.9 days. The BWC in the assay with Mus musculus [13] is 11%; in the assay with Mus musculus [14], 3%; in the assay on Mus musculus [15], 11%; in the assay on Mus musculus [16] it was 1%. The “T/C (d)” value in the assay on Mus musculus [18] was 34% and 100%.

With `COc1ccc2[nH]c(C(=O)c3cc(OC)c(OC)c(OC)c3)cc2c1`, the concentration for half-maximal inhibition (IC50) was found to be 29 nM with HeLa [6]; 58 nM with SK-OV-3 [19]; 36.1 nM with U373 MG [22]; 73 nM in the assay with U373 MG [20]; 990 nM at Tubulin beta chain [23]. The 70% effect level with Tumor Cell line (IC70) was put at 0.17 µg/mL (≈ 0.498 µM).

With `CC(=O)O[C@H]1C(=O)[C@@]2(C)[C@H]([C@H](OC(=O)c3ccccc3)[C@]3(O)C[C@H](OC(=O)[C@H](O)[C@@H](NC(=O)c4ccccc4)c4ccccc4)C(C)=C1C3(C)C)[C@]1(OC(C)=O)CO[C@@H]1C[C@@H]2O`, the GTPase Activity was determined as 3.3 in [4] and 1.4 in assay [5].

For the compound `COC(=O)Nc1nc2cc(C(=O)c3cccs3)ccc2[nH]1`, the figures for the GTPase Activity in [24] and in assay [25] were 4.9 and 9, respectively.

As for `COc1ccc2[nH]c(C(=O)c3cccc(OCc4ccccc4)c3)cc2c1`, the results for the IC50 with HeLa [6], with SK-OV-3 [19] and on Tubulin were over 8600 nM, over 8600 nM and “No effect”, respectively.

As to `COc1cccc(C(=O)c2cc3cc(OC)ccc3[nH]2)c1`, the IC50 in the assay with HeLa [6] turned out to be 11 nM; with SK-OV-3 [19], 11 nM; in the assay with U373 MG [22] it was 10.7 nM; in the assay on U373 MG [20], 28 nM; on Tubulin beta chain [23], 530 nM. The IC70 with Tumor Cell line was 0.27 µg/mL (≈ 0.96 µM).

As to `CCCCCOc1ccc(C(=O)c2cc3cc(OC)ccc3[nH]2)cc1`, the IC50 was over 9500 nM with HeLa [6], over 9500 nM in the assay with SK-OV-3 [19] and “No effect” against Tubulin.
